{"data": "Experimental data gathered from unrelated publications", "target": "Mitogen-activated protein kinase 11 (MAPK11, Homo sapiens, UniProt Q15759)", "note": "Each line is one published result; the experiments were not run side by side."}
{"Compound": "Nc1ncc(-c2nc(N3CCOCC3)nc(N3CCOCC3)n2)c(C(F)F)n1", "assay": "binding, competition with immobilised ligand", "setting": "10 µM", "endpoint": "remaining binding", "value": "98%"}
{"Compound": "COc1ncccc1-c1cnn2ccc(N3CCN(C(=O)OC(C)C)CC3)nc12", "assay": "binding, competition with immobilised ligand", "setting": "1 µM", "endpoint": "remaining binding", "value": "89%"}
{"Compound": "Cn1cc(-c2cc(F)cc(N3CCn4c(cc5c4CCCC5)C3=O)c2CO)cc(Nc2ccc(N3CCN(C4COC4)CC3)cn2)c1=O", "assay": "enzyme activity, inhibitor", "setting": "0.1 µM", "endpoint": "inhibition", "value": "11%"}
{"Compound": "CC(C)(C)c1cc(C=C(C#N)C#N)cc(Br)c1O", "assay": "enzyme activity, inhibitor", "setting": "0.5 µM", "endpoint": "remaining activity", "value": "100%"}
{"Compound": "Cn1cncc1[C@@](O)(COc1ccc(C#N)cc1-c1ccc(OC(F)(F)F)cc1)c1ccc(C#N)cc1", "assay": "cell-free assay, competition with immobilised ligand", "setting": "1 µM", "endpoint": "remaining binding", "value": "96%"}
{"Compound": "Cn1cc(-c2cccc(N3CCc4c(sc5c4CC(C)(C)C5)C3=O)c2CO)cc(Nc2ccncn2)c1=O", "assay": "enzyme activity, inhibitor", "setting": "1 µM", "endpoint": "inhibition", "value": "6%"}
{"Compound": "O=c1[nH]c2ccccc2n1C1CCN(Cc2ccc(-c3[nH]c4cc5ncnc5cc4nc3-c3ccccc3)cc2)CC1", "assay": "cell-free assay", "setting": "0.5 µM", "endpoint": "remaining signal", "value": "102%"}
{"Compound": "Cc1nn(C)cc1-c1nc2c(N3CCN(Cc4ccc(Cl)cc4)CC3)c(Cl)cnc2[nH]1", "assay": "binding, competition with immobilised ligand", "setting": "1 µM", "endpoint": "remaining binding", "value": "100%"}
